A word on the inhibition: it is the relative decrease from the control value, in per cent. One may read the IC50 as the midpoint of a concentration-inhibition curve. High values mean a need for much substance, low ones inhibition by little substance.

This is an account of results in ChEMBL document CHEMBL1123845 (J Med Chem, 1987).

Calls of active or inactive are those of the source. The calls are words filed in the database; no cut-off is given here.

One assay has as its target T1, Polyunsaturated fatty acid 5-lipoxygenase (Rattus norvegicus) (UniProt P12527).
T1 sequence (whole entry): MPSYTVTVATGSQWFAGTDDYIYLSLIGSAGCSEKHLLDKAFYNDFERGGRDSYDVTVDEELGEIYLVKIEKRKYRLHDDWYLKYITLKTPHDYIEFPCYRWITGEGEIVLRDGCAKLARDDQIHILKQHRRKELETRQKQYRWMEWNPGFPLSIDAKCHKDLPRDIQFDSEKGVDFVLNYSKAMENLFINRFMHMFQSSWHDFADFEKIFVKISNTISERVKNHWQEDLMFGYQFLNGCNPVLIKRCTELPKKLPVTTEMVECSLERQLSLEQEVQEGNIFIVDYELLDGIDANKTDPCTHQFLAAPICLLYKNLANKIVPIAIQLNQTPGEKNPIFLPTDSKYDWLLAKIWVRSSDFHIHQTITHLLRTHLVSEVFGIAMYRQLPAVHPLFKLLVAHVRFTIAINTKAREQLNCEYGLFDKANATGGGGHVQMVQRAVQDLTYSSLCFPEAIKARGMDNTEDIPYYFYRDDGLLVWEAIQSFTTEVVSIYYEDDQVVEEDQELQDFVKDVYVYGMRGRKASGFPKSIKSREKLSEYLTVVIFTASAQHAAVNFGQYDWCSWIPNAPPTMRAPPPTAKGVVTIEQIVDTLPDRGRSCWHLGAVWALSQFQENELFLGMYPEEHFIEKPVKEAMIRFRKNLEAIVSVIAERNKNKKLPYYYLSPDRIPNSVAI
Briefly: Compound was evaluated for the inhibition of rat basophilic leukemia-1 (RBL-1) 5-Lipoxygenase at 10 uM. Format: cell-based. The essentials:
(§1)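 Enzyme source: 20000g supernatant of sonicated RBL-1 cells (1.5 × 10⁶ cell equivalents) in pH 6.8 BES/PIPES buffer with EDTA, CaCl₂ and NaCl. Compound or 2% DMSO vehicle preincubated 20 min at 37 °C. Reaction started with 66 μM arachidonic acid carrying [¹⁴C] tracer and run 5 min. Acid stop, ether extraction, then TLC. [¹⁴C]5-HETE counted and corrected by [³H]-5-HETE recovery.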
`CCCCCC(O)/C=C/C=C/CCCCCCC(=O)O` (stereo not given) had an inhibition of 24%.

The next assay has as its target T2, Polyunsaturated fatty acid 5-lipoxygenase (Rattus norvegicus, UniProt P12527).
T2 sequence (P12527 whole entry): T1 sequence (whole entry)
Briefly: (§2) Compound was evaluated for the inhibition of rat basophilic leukemia-1 (RBL-1) 5-Lipoxygenase at 100 uM; NS = no significant activity. The assay is classed as cell-based. The essentials:
as §1
As for `CCCCCC(O)/C=C/C=C/CCCCC(=O)O` (stereo not given), the half-maximal inhibitory concentration (IC50) entry is recorded as “Not Active”.

A further assay concerns the target T1, Polyunsaturated fatty acid 5-lipoxygenase (Rattus norvegicus). The experiment in a line: Inhibition of rat basophilic leukemia-1 (RBL-1) 5-Lipoxygenase at 100 uM. Format: cell-based. The essentials: as §1
As for `CCCCCC/C=C/C#CCCCCCCCCCC(=O)O`, the inhibition came out at 48%.
Same read-out and setting: next, `O=C(O)CCCCCCCCC/C=C\C=C\C(O)CCCCCO` (stereo not given): 46%; `CCCCCC(O)/C=C/C#CCCCCCCC(=O)O` (stereo not given): 18%.
For `CCCCCC1/C=C/C=C\CCCCCCCCCC(=O)O1` (stereo not given), the inhibition came to 42%.
On the same count and under the same terms, with `CCCCCC(O)/C=C/C=C/CCCCCC(=O)O` (stereo not given) the figure was 17%; with `CCCCCC(O)/C=C\C=C/CCCCCCCCCC(=O)O` (stereo not given), 44%.
Still for that read-out and setting: with `CCCCCC(O)c1cccc(OCCCCCCCC(=O)O)c1` (stereo not given) the figure was 23%; with `CCCCCC/C=C/C=C\CCCCCCCCCC(=O)O`, 16%; with `CCCCCC(O)C#C/C=C/CCCCCCCCCC(=O)O` (stereo not given), 30%.
The same measure, in the same setting: with `CCCCCC(O)/C=C/C=C/CCCCCCCCC(=O)O` (stereo not given) the figure was 39%; with `CCCCCC(O)/C=C/C#CCCCCCCCC(=O)O` (stereo not given), 24%.
`COC(=O)CCCCC(O)/C=C/C=C/CCCCCCCCCC(=O)O` (stereo not given) returned an inhibition of 31%.
Same read-out and setting: next, `CCCCCC(/C=C/C#CCCCCCCCCCC(=O)O)OC(C)=O` (stereo not given): 40%.
Same read-out and setting: next, `COC(=O)CCCCC(O)/C=C/C#CCCCCCCCCCC(=O)O` (stereo not given): 22%.

A further assay has the same target. Briefly: Compound was evaluated for the inhibition of rat basophilic leukemia-1 (RBL-1) 5-Lipoxygenase at 33 uM. The assay is classed as cell-based. The essentials:
as §1
Take `CCCCCC1/C=C/C#CCCCCCCCCCC(=O)O1` (stereo not given): the inhibition worked out at 16%.

For the next assay the target is unchanged. The description is as §2. Format: cell-based. The essentials:
as §1
As for `CCCCCC(O)/C=C/C#CCCCCC(=O)O` (stereo not given), the inhibition entry was “inactive”.
Still for that read-out and setting: with `O=C(O)CCCCCCCCCC#C/C=C/C(O)CCCCC(=O)O` (stereo not given) the entry was “inactive”; with `CCCCCC(O)/C=C/C#CCCCCCC(=O)O` (stereo not given), “inactive”; with `CCCCC[C@H](O)CCCCCCCCCCCCCC(=O)O`, “inactive”.

The target is the same in a further assay. The experiment in a line: Compound was evaluated for the inhibition of rat basophilic leukemia-1 (RBL-1) 5-Lipoxygenase at 75 uM. Format: cell-based. The essentials:
as §1
The compound `CCCCCC(O)CC/C=C\CCCCCCCCCC(=O)O` (stereo not given) came in with an inhibition of 36%.

For another assay the target is unchanged. Briefly: Compound was evaluated for the inhibition of rat basophilic leukemia-1 (RBL-1) 5-Lipoxygenase at 30 uM. The assay is classed as cell-based. The essentials:
as §1
`CCCCCC(O)/C=C/C=C/CCCCCCCCCCC(=O)O` (stereo not given) yielded an inhibition of 41%.
Same read-out and setting: with `CCCCCC(O)/C=C/C#CCCCCCCCCCC(=O)N(CC)CC` (stereo not given) the figure was 49%.
The same measure, in the same setting: with `CCCCC[C@H](O)/C=C/C=C\CCCCCCCCCC(=O)N(CC)CC` the figure was 39%.
Still for that read-out and setting: with `CCCCCC/C=C/C#CCCCCCCCCC(=O)O` the figure was 33%; with `CCCCCC(O)/C=C/C=C/CCCCCCCCCC(=O)O` (stereo not given), 33%; with `CCCCCC(O)/C=C/C#CCCCCCCCCCCC(=O)O` (stereo not given), 24%.

The target is the same in another assay. The experiment in a line: Compound was evaluated for the inhibition of rat basophilic leukemia-1 (RBL-1) 5-Lipoxygenase at 40 uM. The assay is classed as cell-based. The essentials: as §1
In the case of `CCCCCCC(O)/C=C/C=C/CCCCCCCCCC(=O)O` (stereo not given), the inhibition came out at 49%.

The target of a further assay is T2, Polyunsaturated fatty acid 5-lipoxygenase. The experiment in a line: Inhibition of rat basophilic leukemia-1 (RBL-1) 5-lipoxygenase. Format: cell-based. The essentials:
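Enzyme source: 20000g supernatant of sonicated RBL-1 cells (1.5 × 10⁶ cell equivalents) in pH 6.8 BES/PIPES buffer with EDTA, CaCl₂ and NaCl. Compound or 2% DMSO vehicle preincubated 20 min at 37 °C. Acid stop, ether extraction, then TLC. [¹⁴C]5-HETE counted and corrected by [³H]-5-HETE recovery.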
`CCCCC[C@H](O)/C=C/C=C\C/C=C\C/C=C\CCCCCC(=O)O`: the 50% inhibitory concentration (IC50) came to 62 µM.
On the same count and under the same terms, with `CCCCC[C@H](O)/C=C\C=C/C/C=C\CCCCCCC(=O)O` the figure was 77 µM; with `CCCCC/C=C\C/C=C\C/C=C\C=C\C(O)CCCC(=O)O` (stereo not given), 77 µM; with `CCCCC[C@H](O)/C=C/C=C\C/C=C/CCCCC(=O)O`, 29 µM.
On the same count and under the same terms, next, `CCCCC[C@@H](/C=C/C=C\C/C=C\C/C=C\CCCC(=O)O)OC(C)=O`: 17 µM; `CCCCC[C@H](O)/C=C/C=C\C/C=C\C=C\C1CCCC(=O)O1` (stereo not given in full): 25 µM.
Still for that read-out and setting: with `CCCC(O)/C=C/C#CCCCCCCCCCC(=O)O` (stereo not given) the figure was 260 µM; with `CCCCCC(=O)/C=C/C=C\C/C=C\C/C=C\CCCC(=O)O`, 26 µM.
For the compound `CCCCCC(O)/C=C/C#CCCCCCCCCC(=O)O` (stereo not given), the IC50 was found to be 73 µM.
Regarding `CCCCC/C=C\C/C=C\C/C=C\C=C\C1CCCC(=O)O1` (stereo not given), the IC50 came to 23 µM.
Turning to `O=C(O)CCCCCCCCCC#C/C=C/C(O)CC1CCCC1` (stereo not given), the IC50 came out at 82 µM.
Same read-out and setting: next, `CCCCCC(/C=C/C=C\CCCCCCCCCC(=O)O)OC(C)=O` (stereo not given): 76 µM; `CCCCC[C@@H](/C=C/C=C\C/C=C\C/C=C\CCCC(=O)OC)OC(C)=O`: 7.2 µM.
Still for that read-out and setting: next, `CCCCCC(=O)/C=C/C=C\CCCCCCCCCC(=O)O`: 55 µM; `CCCCCCC(O)/C=C/C#CCCCCCCCCCC(=O)O` (stereo not given): 32 µM; `CCCCC[C@H](O)/C=C/C=C\C/C=C\C/C=C\CCCC(=O)O` [ICOMUCRET]: 7.3 µM.
Still for that read-out and setting: next, `CCCCC[C@H](O)/C=C/C=C\CCCCCCCC(=O)O`: 82 µM; `CCCCCC(O)/C=C/C=C\CCCCCCCCCC(=O)O` (stereo not given): 35 µM.
The compound `CCCCC[C@H](O)/C=C/C=C\C/C=C\C=C\C(O)CCCC(=O)O` (stereo not given in full) returned an IC50 of 270 µM.
For `CCCCC[C@H](O)/C=C/C=C\C/C=C\C/C=C\CCCC(=O)OC`, 64 µM corresponded to half-maximal inhibition (IC50).
Same read-out and setting: with `CCCC(O)/C=C/C=C/CCCCCCCCCC(=O)O` (stereo not given) the figure was 160 µM.
Same read-out and setting: next, `O=C(O)CCCCCCCCC/C=C/C=C/C(O)CC1CCCC1` (stereo not given): 61 µM.
On the same count and under the same terms, with `CCCCC[C@H](O)/C=C/C=C\C/C=C\C/C=C\CCCCCC(=O)OC` the figure was 6.5 µM; with `CCCCC[C@@H](/C=C/C=C\C/C=C\C/C=C\CCCC(=O)O)OO`, 3.4 µM.
Consider `CCCCCC(O)/C=C\C=C\CCCCCCCCCC(=O)O` (stereo not given), for which the IC50 was 58 µM.
Still for that read-out and setting: with `CCCCCC(O)C#CC#CCCCCCCCCCC(=O)O` (stereo not given) the figure was 27 µM.
Same read-out and setting: with `CCCCCC(O)/C=C/C#CCCCCCCCCCC(=O)O` (stereo not given) the figure was 66 µM.
On the same count and under the same terms, next, `CCCCC[C@H](O)/C=C/C=C\CCCCCCCCCC(=O)O`: 26 µM.

Another assay has as its target T1, Polyunsaturated fatty acid 5-lipoxygenase (Rattus norvegicus). The experiment in a line: Compound was evaluated for the inhibition of rat basophilic leukemia-1 (RBL-1) 5-Lipoxygenase at 300 uM. Format: cell-based. The essentials:
as §1
Regarding `CCCCC[C@H](O)/C=C/C=C\CCCCCCCC(=O)OC`, the inhibition was 34%.
As for `CCCCC[C@H](O)/C=C/C=C\CCCCCCCCCC(=O)OC`, the inhibition turned out to be 34%.
Still for that read-out and setting: next, `CCCC(O)/C=C/C#CCCCCCCCCC(=O)O` (stereo not given): 46%.
